ChEMBL document CHEMBL3286209, “Synthesis and biological activities of novel pleuromutilin derivatives with a substituted thiadiazole moiety as potent drug-resistant bacteria inhibitors” (J Med Chem, 2014)
≈ marks a conversion by molar mass, not a printed value.

How the values were obtained:
[1] = Cmax in Sprague-Dawley rat at 5 mg/kg, iv; assay type: ADME, organism-based; set-up: dose 5 mg/kg, route intravenous; settings: in vivo
Outline: (§1)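 Male SD rats, 220−250 g, 6−8 weeks old, n = 3, fasted overnight and for 6 h after dosing. Dosed in 5% Tween in water, 5 mg/kg iv or 15 mg/kg po. Serial retrobulbar blood samples into EDTA-K₂ tubes; plasma levels by HPLC. Parameters from mean plasma concentration by noncompartmental analysis.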

[2] = system: Streptococcus agalactiae; experiment: Antibacterial activity against Streptococcus agalactiae at 320 ug/ml after 24 hrs by Oxford cup assay; assay type: functional; settings: read-out: IZ
Outline: (§2)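 Oxford cup diffusion: saline inoculum set by McFarland standard, spread on nutrient agar plates. […] Inhibition zone measured after 24 h at 37 °C; triplicate.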

[3] = Volume of distribution at steady state in Sprague-Dawley rat at 5 mg/kg, iv; assay type: ADME, organism-based; set-up: dose 5 mg/kg, route intravenous; settings: in vivo, read-out: Vdss; outline: as §1
[4] = system: Escherichia coli; experiment: Antibacterial activity against Escherichia coli at 160 ug/ml after 24 hrs by Oxford cup assay; assay type: functional; settings: read-out: IZ; outline: as §2
[5] = Clearance in Sprague-Dawley rat at 5 mg/kg, iv; assay type: ADME, organism-based; set-up: dose 5 mg/kg, route intravenous; settings: in vivo; outline: as §1
[6] = system: Staphylococcus epidermidis; experiment: Antibacterial activity against methicillin-resistant Staphylococcus epidermidis after 48 hrs by agar dilution method; assay type: functional
Outline: (§3)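 Agar dilution per NCCLS using clinical isolates. Compound DMSO/water solutions are 2-fold serially diluted in water, then mixed 1:10 into hot Mueller–Hinton agar. Inocula come from blood slants, adjusted to about 10⁵−10⁶ cfu/mL in 0.90% saline, and spotted at 10 μL. Plates incubated at 36.5 °C for 48 h. MIC is the lowest concentration giving complete growth inhibition. Run in triplicate at pH 7.40.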

[7] = Mean residence time in Sprague-Dawley rat at 15 mg/kg, po; assay type: ADME, organism-based; set-up: dose 15 mg/kg, route oral; settings: in vivo; outline: as §1
[8] = Tmax in Sprague-Dawley rat at 15 mg/kg, po; assay type: ADME, organism-based; set-up: dose 15 mg/kg, route oral; settings: in vivo; outline: as §1
[9] = Clearance in Sprague-Dawley rat at 15 mg/kg, po; assay type: ADME, organism-based; set-up: dose 15 mg/kg, route oral; settings: in vivo; outline: as §1
[10] = system: Streptococcus agalactiae; experiment: Antibacterial activity against Streptococcus agalactiae after 48 hrs by agar dilution method; assay type: functional
Outline: (§4)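 Agar dilution per NCCLS on Mueller–Hinton agar; compound in DMSO/water, 2-fold serial dilutions in distilled water, 2 mL dilution mixed into 18 mL hot agar. Clinical isolates from blood slants, adjusted to about 10⁵−10⁶ cfu/mL in 0.90% saline; 10 μL spotted. Incubated 36.5 °C for 48 h; MIC = lowest concentration giving complete growth inhibition. Triplicate runs.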

[11] = AUC (0 to infinity) in Sprague-Dawley rat at 5 mg/kg, iv; assay type: ADME, organism-based; set-up: time infinity, dose 5 mg/kg, route intravenous; settings: plasma; outline: as §1
[12] = AUC (0 to infinity) in Sprague-Dawley rat at 15 mg/kg, po; assay type: ADME, organism-based; set-up: time infinity, dose 15 mg/kg, route oral; settings: plasma; outline: as §1
[13] = Mean residence time in Sprague-Dawley rat at 5 mg/kg, iv; assay type: ADME, organism-based; set-up: dose 5 mg/kg, route intravenous; settings: in vivo; outline: as §1
[14] = Elimination half life in Sprague-Dawley rat at 15 mg/kg, po; assay type: ADME, organism-based; set-up: dose 15 mg/kg, route oral; settings: in vivo, read-out: beta t1/2 (converted); outline: as §1
[15] = system: Rattus norvegicus; experiment: Volume of distribution at steady state in Sprague-Dawley rat at 15 mg/kg, po; assay type: ADME, organism-based; set-up: dose 15 mg/kg, route oral; settings: in vivo; outline: as §1
[16] = Elimination half life in Sprague-Dawley rat at 5 mg/kg, iv; assay type: ADME, organism-based; set-up: dose 5 mg/kg, route intravenous; settings: in vivo, read-out: beta t1/2 (converted); outline: as §1
[17] = Cmax in Sprague-Dawley rat at 15 mg/kg, po; assay type: ADME, organism-based; set-up: dose 15 mg/kg, route oral; settings: in vivo; outline: as §1
[18] = system: Staphylococcus epidermidis; experiment: Antibacterial activity against methicillin-resistant Staphylococcus epidermidis at 320 ug/ml after 24 hrs by Oxford cup assay; assay type: functional; settings: read-out: IZ
Outline: (§5)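 Oxford cup diffusion using clinical isolates. Inocula are made in 0.9% saline to a McFarland standard and spread on nutrient agar. […] Inhibition zone diameter is measured after 24 h at 37 °C. Run in triplicate.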

[19] = Oral bioavailability in Sprague-Dawley rat at 15 mg/kg; assay type: ADME, organism-based; settings: in vivo; outline: as §1
[20] = system: Staphylococcus aureus; experiment: Antibacterial activity against methicillin-resistant Staphylococcus aureus at 160 ug/ml after 24 hrs by Oxford cup assay; assay type: functional; settings: read-out: IZ; outline: as §5
[21] = system: Escherichia coli; experiment: Antibacterial activity against Escherichia coli at 320 ug/ml after 24 hrs by Oxford cup assay; assay type: functional; settings: read-out: IZ; outline: as §2
[22] = system: Staphylococcus aureus; experiment: Antibacterial activity against methicillin-resistant Staphylococcus aureus after 48 hrs by agar dilution method; assay type: functional; outline: as §3
[23] = Tmax in Sprague-Dawley rat at 5 mg/kg, iv; assay type: ADME, organism-based; set-up: dose 5 mg/kg, route intravenous; settings: in vivo; outline: as §1
[24] = system: Escherichia coli; experiment: Antibacterial activity against Escherichia coli after 48 hrs by agar dilution method; assay type: functional; outline: as §4
[25] = system: Staphylococcus epidermidis; experiment: Antibacterial activity against methicillin-resistant Staphylococcus epidermidis at 160 ug/ml after 24 hrs by Oxford cup assay; assay type: functional; settings: read-out: IZ; outline: as §5
[26] = system: Streptococcus agalactiae; experiment: Antibacterial activity against Streptococcus agalactiae at 160 ug/ml after 24 hrs by Oxford cup assay; assay type: functional; settings: read-out: IZ; outline: as §2
[27] = system: Staphylococcus aureus; experiment: Antibacterial activity against methicillin-resistant Staphylococcus aureus at 320 ug/ml after 24 hrs by Oxford cup assay; assay type: functional; settings: read-out: IZ; outline: as §5
[28] = Oral bioavailability in chicken; assay type: ADME, organism-based, Gallus gallus; settings: in vivo
[29] = Oral bioavailability in duck; assay type: ADME, organism-based; settings: anas platyrhynchos, in vivo

Row | Structure (SMILES) | Cmax [1] | zone of inhibition at 320 µg/mL [2] | Vd [3] | zone of inhibition at 160 µg/mL [4] | clearance [5] | MIC [6] | MRT [7] | Tmax [8] | CL/F [9] | MIC [10] | AUC(0-inf) [11] | AUC(0-inf) [12] | zone of inhibition at 320 µg/mL [18] | zone of inhibition at 160 µg/mL [20] | zone of inhibition at 320 µg/mL [21] | MIC [22] | MIC [24] | zone of inhibition at 160 µg/mL [25] | zone of inhibition at 160 µg/mL [26] | zone of inhibition at 320 µg/mL [27] | other results
1 | C=C[C@]1(C)C[C@@H](OC(=O)CSc2nnc(N)s2)[C@]2(C)[C@H](C)CC[C@]3(CCC(=O)[C@H]32)[C@@H](C)[C@@H]1O | 13600 ng/mL | 17.3 mm | 0.92 L/kg | 12.4 mm | 5.41 mL/min/kg | 1 µg/mL (≈ 2.03 µM) | 8.42 h | 0.75 h | 10.2 mL/min/kg | 0.25 µg/mL (≈ 0.506 µM) | 15400 ng·h/mL | 24600 ng·h/mL | 15.2 mm | 13 mm | 14.3 mm | 0.5 µg/mL (≈ 1.01 µM) | 8 µg/mL (≈ 16.2 µM) | 12.8 mm | 15 mm | 15.6 mm | MRT [13]: 2.84 h; half-life [14]: 6.07 h; Vdss [15]: 5.14 L/kg; half-life [16]: 3.4 h; Cmax [17]: 3070 ng/mL; bioavailability [19]: 35.8%; Tmax [23]: 4.8 min
2 | C=C[C@]1(C)C[C@@H](OC(=O)CSc2nnc(NC(=O)CN3CCCCC3)s2)[C@]2(C)[C@H](C)CC[C@]3(CCC(=O)[C@H]32)[C@@H](C)[C@@H]1O | 11300 ng/mL | 17.7 mm | 1.02 L/kg | 11.7 mm | 5.9 mL/min/kg | 1 µg/mL (≈ 1.62 µM) | 7.91 h | 0.75 h | 10.4 mL/min/kg | 0.5 µg/mL (≈ 0.808 µM) | 14100 ng·h/mL | 24100 ng·h/mL | 17.4 mm | 13.8 mm | 13.3 mm | 0.5 µg/mL (≈ 0.808 µM) | 16 µg/mL (≈ 25.9 µM) | 14.5 mm | 13.5 mm | 18.8 mm | MRT [13]: 2.88 h; half-life [14]: 5.98 h; Vdss [15]: 4.91 L/kg; half-life [16]: 3.89 h; Cmax [17]: 4650 ng/mL; bioavailability [19]: 39.7%; Tmax [23]: 4.8 min
3 | C=C[C@]1(C)C[C@@H](OC(=O)CSc2nnc(NC(=O)c3ccc(OC)cc3)s2)[C@]2(C)[C@H](C)CC[C@]3(CCC(=O)[C@H]32)[C@@H](C)[C@@H]1O |  | 14.3 mm |  | 10.7 mm |  | 2 µg/mL (≈ 3.19 µM) |  |  |  | 2 µg/mL (≈ 3.19 µM) |  |  | 14.4 mm | 12.2 mm | 11.2 mm | 2 µg/mL (≈ 3.19 µM) | 32 µg/mL (≈ 51 µM) | 9.52 mm | 11.5 mm | 15.5 mm | 
4 | C=C[C@]1(C)C[C@@H](OC(=O)CSC(C)(C)CNC(=O)[C@H](N)C(C)C)[C@]2(C)[C@H](C)CC[C@]3(CCC(=O)[C@H]32)[C@@H](C)[C@@H]1O [VALNEMULIN] |  |  |  |  |  |  |  |  |  |  |  |  |  |  |  |  |  |  |  |  | bioavailability [28]: 74%; bioavailability [29]: 36.7%
